Laboratory results reported in ChEMBL document CHEMBL3763115, “Silibinin derivatives as anti-prostate cancer agents: Synthesis and cell-based evaluations” (Eur J Med Chem, 2016).

What was measured:
[1] = Potency index, ratio of silibinin IC50 to compound IC50 for antiproliferative activity against human PC3 cells; type: functional, PC-3
Procedure, shortened: (§1)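 Ratio of silibinin IC50 to derivative IC50. Both come from the 3-day WST-1 assay run in parallel (5 doses, absorbance at 430 nm, IC50 from linear fit, at least triplicates).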

LNCaP [2] = assay: Potency index, ratio of silibinin IC50 to compound IC50 for antiproliferative activity against human LNCAP cells; type: functional; procedure, shortened: as §1
[3] = Antiproliferative activity against human DU145 cells assessed as reduction in cell viability after 3 days by WST-1 cell proliferation assay; type: functional, cell-based; conditions: DU-145, 72 h
Procedure, shortened: (§2)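 Cells from ATCC; PC-3 and LNCaP grown in RPMI-1640, DU145 in EMEM, each with 10% FBS and 1% penicillin/streptomycin, 37 °C, 5% CO2. 3,200 cells per well, treated at 5 concentrations for 3 days with 0.25% DMSO as vehicle control. WST-1 reagent added, 3 h at 37 °C, absorbance read at 430 nm. IC50 from linear fit of at least five doses, mean of at least triplicates.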

[4] = Antiproliferative activity against human PC3 cells assessed as reduction in cell viability after 3 days by WST-1 cell proliferation assay; type: functional, cell-based; conditions: PC-3, 72 h; procedure, shortened: as §2
LNCaP [5] = assay: Antiproliferative activity against human LNCAP cells assessed as reduction in cell viability after 3 days by WST-1 cell proliferation assay; type: functional, cell-based; conditions: 72 h; procedure, shortened: as §2
[6] = Potency index, ratio of silibinin IC50 to compound IC50 for antiproliferative activity against human DU145 cells; type: functional, DU-145; procedure, shortened: as §1

Structure (SMILES) | IC50 (LNCaP [5]) [µM] | Ratio IC50 [1] | Ratio IC50 (LNCaP [2]) | IC50 [3] [µM] | IC50 [4] [µM] | Ratio IC50 [6]
CCCOc1cc(O)c2c(c1)O[C@H](c1ccc3c(c1)OC(c1ccc(O)c(OC)c1)C(CO)O3)[C@@H](O)C2=O (stereo partly specified) | 4.66 | 4 | 9 | 30.3 | 18.5 | 3
CCCCCCOc1cc(O)c2c(=O)c(OCCCCCC)c(-c3ccc4c(c3)OC(c3ccc(O)c(OC)c3)C(CO)O4)oc2c1 (stereo unspecified) | > 100 | <1 | <1 | > 100 | > 100 | <1
CCCCCCCOc1cc(O)c2c(=O)c(OCCCCCCC)c(-c3ccc4c(c3)OC(c3ccc(O)c(OC)c3)C(CO)O4)oc2c1 (stereo unspecified) | > 100 | <1 | <1 | > 100 | > 100 | <1
COc1cc(C2Oc3cc(-c4oc5cc(OCc6ccccc6)cc(O)c5c(=O)c4OCc4ccccc4)ccc3OC2CO)ccc1O (stereo unspecified) | > 100 | <1 | <1 | > 100 | > 100 | <1
CCCCCOc1cc(O)c2c(c1)O[C@H](c1ccc3c(c1)OC(c1ccc(O)c(OC)c1)C(CO)O3)[C@@H](O)C2=O (stereo partly specified) | 1.78 | 12 | 24 | 8.93 | 6.17 | 10
CCOc1cc(O)c2c(c1)O[C@H](c1ccc3c(c1)OC(c1ccc(O)c(OC)c1)C(CO)O3)[C@@H](O)C2=O (stereo partly specified) | 0.35 | 5 | 123 | 27.7 | 16.1 | 3
COc1cc(C2Oc3cc([C@H]4Oc5cc(O)cc(O)c5C(=O)[C@@H]4O)ccc3OC2CO)ccc1O (stereo partly specified) [SILIBININ] | 43 | – | – | 93.3 | 72.7 | –
CCCCCOc1cc(O)c2c(=O)c(OCCCCC)c(-c3ccc4c(c3)OC(c3ccc(O)c(OC)c3)C(CO)O4)oc2c1 (stereo unspecified) | 28.7 | 1 | 1 | 28.7 | 52.1 | 3
CCCCCCCOc1cc(O)c2c(c1)O[C@H](c1ccc3c(c1)OC(c1ccc(O)c(OC)c1)C(CO)O3)[C@@H](O)C2=O (stereo partly specified) | 4.57 | 7 | 9 | 17.4 | 10.9 | 5
COc1cc(O)c2c(c1)O[C@H](c1ccc3c(c1)OC(c1ccc(O)c(OC)c1)C(CO)O3)[C@@H](O)C2=O (stereo partly specified) | 0.44 | 6 | 98 | 25.1 | 12.4 | 4
CCCCCCOc1cc(O)c2c(c1)O[C@H](c1ccc3c(c1)OC(c1ccc(O)c(OC)c1)C(CO)O3)[C@@H](O)C2=O (stereo partly specified) | 1.65 | 12 | 26 | 11.3 | 5.97 | 8
COc1cc(C2Oc3cc([C@H]4Oc5cc(OCc6ccccc6)cc(O)c5C(=O)[C@@H]4O)ccc3OC2CO)ccc1O (stereo partly specified) | 2.04 | 14 | 21 | 8.77 | 5.29 | 11
CCCCOc1cc(O)c2c(c1)O[C@H](c1ccc3c(c1)OC(c1ccc(O)c(OC)c1)C(CO)O3)[C@@H](O)C2=O (stereo partly specified) | 2.51 | 14 | 17 | 12 | 5.38 | 8
COc1cc(O)c2c(=O)c(OC)c(-c3ccc4c(c3)OC(c3ccc(O)c(OC)c3)C(CO)O4)oc2c1 (stereo unspecified) | 6.88 | 5 | 6 | 22.2 | 15.3 | 4

Further lines, with some results ahead:

IC50 (LNCaP [5]) [µM] | Structure (SMILES) | Ratio IC50 [1] | Ratio IC50 (LNCaP [2]) | IC50 [3] [µM] | IC50 [4] [µM] | Ratio IC50 [6]
5.57 | CCOc1cc(O)c2c(=O)c(OCC)c(-c3ccc4c(c3)OC(c3ccc(O)c(OC)c3)C(CO)O4)oc2c1 (stereo unspecified) | 9 | 8 | 10.4 | 8.5 | 9
4.62 | CCCCCOc1cc(O)c2c(=O)c(O)c(-c3ccc4c(c3)OC(c3ccc(O)c(OC)c3)C(CO)O4)oc2c1 (stereo unspecified) | 12 | 9 | 6.92 | 6.05 | 14
46.6 | CCCCOc1cc(O)c2c(=O)c(OCCCC)c(-c3ccc4c(c3)OC(c3ccc(O)c(OC)c3)C(CO)O4)oc2c1 (stereo unspecified) | 2 | 1 | 36.5 | 45.8 | 3
4.41 | CCCOc1cc(O)c2c(=O)c(O)c(-c3ccc4c(c3)OC(c3ccc(O)c(OC)c3)C(CO)O4)oc2c1 (stereo unspecified) | 15 | 10 | 5.36 | 4.69 | 17
11 | CCCOc1cc(O)c2c(=O)c(OCCC)c(-c3ccc4c(c3)OC(c3ccc(O)c(OC)c3)C(CO)O4)oc2c1 (stereo unspecified) | 5 | 4 | 20.6 | 17.4 | 5
4.01 | CCCCCCOc1cc(O)c2c(=O)c(O)c(-c3ccc4c(c3)OC(c3ccc(O)c(OC)c3)C(CO)O4)oc2c1 (stereo unspecified) | 10 | 11 | 8.84 | 6.94 | 11
4.81 | CCCCCCCOc1cc(O)c2c(=O)c(O)c(-c3ccc4c(c3)OC(c3ccc(O)c(OC)c3)C(CO)O4)oc2c1 (stereo unspecified) | 10 | 9 | 7.49 | 7.09 | 12
3.71 | COc1cc(C2Oc3cc(-c4oc5cc(OCc6ccccc6)cc(O)c5c(=O)c4O)ccc3OC2CO)ccc1O (stereo unspecified) | 9 | 12 | 8.97 | 7.98 | 10
2.76 | COc1cc(O)c2c(=O)c(O)c(-c3ccc4c(c3)OC(c3ccc(O)c(OC)c3)C(CO)O4)oc2c1 (stereo unspecified) | 30 | 16 | 7.92 | 2.39 | 12
3.19 | CCCCOc1cc(O)c2c(=O)c(O)c(-c3ccc4c(c3)OC(c3ccc(O)c(OC)c3)C(CO)O4)oc2c1 (stereo unspecified) | 16 | 13 | 5.81 | 4.55 | 16
